Results: ChEMBL document CHEMBL2062448, “A substituted 3,4-dihydropyrimidinone derivative (compound D22) prevents inflammation mediated neurotoxicity; role in microglial activation in BV-2 cells” (Bioorg Med Chem Lett, 2012)
The source made the active and inactive calls. The rule behind the calls is not given here.

Experiments:
BV-2 [1] = assay: Antineuroinflammatory activity in […] cells assessed as inhibition of LPS-induced nitric oxide production at 10 uM treated 30 mins before LPS challenge measured after 24 hrs by Griess reaction; assay type: functional
Outline: (§1)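 BV-2 cells at 3 × 10⁴ cells/well in DMEM with 5% FBS at 37 °C, 5% CO₂. Cells were pretreated 30 min, then given LPS 100 ng/ml for 24 h. Supernatant was mixed 1:1 with Griess reagent (1% sulfanilamide, 0.1% naphthylethylenediamine in 5% phosphoric acid). Absorbance at 570 nm was read after 10 min against a sodium nitrite standard.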

BV-2 [2] = assay: Antineuroinflammatory activity in […] cells assessed as inhibition of LPS-induced nitric oxide production at 5 to 20 uM treated 30 mins before LPS challenge measured after 24 hrs by Griess reaction; assay type: functional, cell-based; outline: as §1
BV-2 [3] = assay: Cytotoxicity against LPS-induced […] cells assessed as cell viability after 24 hrs by MTT assay; assay type: cell-based; conditions: bv-2, 24 h
Outline: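 BV-2 viability measured by MTT after 30 min pretreatment with 5, 10 or 20 µM, followed by LPS 100 ng/ml for 24 h. Mean ± S.E.M. of three independent experiments.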

BV-2 [4] = assay: Antineuroinflammatory activity in […] cells assessed as inhibition of LPS-induced PGE2 production at 5 to 20 uM treated 30 mins before LPS challenge measured after 24 hrs by competitive enzyme immunoassay; assay type: functional, cell-based
Outline: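 BV-2 cells plated at 1.5 × 10⁶ cells/well and pretreated with 5, 10 or 20 µM for 30 min. LPS 100 ng/ml was then added for 24 h. PGE₂ in medium was measured by competitive enzyme immunoassay kit. Mean ± S.E.M. of three independent experiments.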

BV-2 [5] = assay: Antineuroinflammatory activity in […] cells assessed as inhibition of LPS-induced iNOS expression at 5 to 20 uM after 6 hrs by Western blot analysis; assay type: functional, cell-based
Outline: (§2)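 BV-2 cells exposed to LPS 100 ng/ml with or without 5–20 µM for 6 h. Lysates were run on 8–12% SDS-PAGE and transferred to nitrocellulose. Blots were probed 12 h for iNOS or COX-2, then HRP secondary 1 h at room temperature, ECL detection and densitometry. Three independent experiments.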

BV-2 [6] = assay: Antineuroinflammatory activity in […] cells assessed as inhibition of LPS-induced COX2 expression at 5 to 20 uM after 6 hrs by Western blot analysis; assay type: functional, cell-based; outline: as §2
BV-2 [7] = assay: Antineuroinflammatory activity in […] cells assessed as inhibition of LPS-induced TNFalpha production treated 30 mins before LPS challenge measured after 24 hrs by ELISA; assay type: functional, cell-based
Outline: (§3)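 BV-2 cells plated at 1.5 × 10⁶ cells/well and pretreated for 30 min. Cells were then exposed to LPS 100 ng/ml for 24 h. IL-1β and TNF-α in culture medium were quantified by immunoassay kit. Mean ± S.E.M. of three independent experiments.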

BV-2 [8] = assay: Inhibition of LPS-induced ERK kinase phosphorylation in […] cells after 30 mins by Western blot analysis; assay type: cell-based
Outline: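 BV-2 cells exposed to LPS 100 ng/ml with or without 5–20 µM for 30 min. Lysates were run on 8–12% SDS-PAGE and transferred to nitrocellulose. Blots were probed 12 h for phospho-p38, -JNK or -ERK, then HRP secondary 1 h at room temperature, ECL detection and densitometry.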

N2a [9] = assay: Antineuroinflammatory activity in LPS-stimulated […] cells in conditioned media assessed as inhibition of DNA fragmentation in […] cells treated 30 mins before LPS challenge measured after 24 hrs by Gel electrophoresis; assay type: functional, cell-based
Outline: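 BV-2 cells pretreated with 5, 10 or 20 µM for 30 min, then stimulated with LPS 100 ng/ml for 24 h. Conditioned media were applied to N2a cells for 24 h. Cells were scraped and pelleted at 7500 rpm for 5 min. DNA fragmentation was resolved by gel electrophoresis alongside vehicle CM and LPS-with-vehicle CM lanes.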

N2a [10] = assay: Antineuroinflammatory activity in LPS-stimulated […] cells in conditioned media assessed as recovery of Bcl-2 expression in […] cells treated 30 mins before LPS challenge measured at 5 to 20 uM after 24 hrs by Western blot analysis; assay type: functional, cell-based
Outline: (§4)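 BV-2 cells pretreated with 5, 10 or 20 µM for 30 min, then LPS 100 ng/ml for 24 h. Conditioned media were collected and applied to N2a cells for 24 h. Lysates were run on 8–12% SDS-PAGE and transferred to nitrocellulose. Blots were probed 12 h with primary antibodies (cleaved caspase-3, Bax, Bcl-2), then HRP secondary 1 h at room temperature, ECL detection and densitometry. Mean ± S.E.M. of three independent experiments.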

N2a [11] = assay: Antineuroinflammatory activity in LPS-stimulated […] cells in conditioned media assessed as inhibition of Bax expression in […] cells treated 30 mins before LPS challenge measured at 5 to 20 uM after 24 hrs by Western blot analysis; assay type: functional, cell-based; outline: as §4
N2a [12] = assay: Antineuroinflammatory activity in LPS-stimulated […] cells in conditioned media assessed as inhibition of caspase-3 activation in […] cells treated 30 mins before LPS challenge measured at 5 to 20 uM after 24 hrs by Western blot analysis; assay type: functional, cell-based; outline: as §4
N2a [13] = assay: Antineuroinflammatory activity in LPS-stimulated […] cells in conditioned media assessed as inhibition of […] cell death treated 30 mins before LPS challenge measured after 24 hrs by MTT assay; assay type: functional, cell-based
Outline: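 BV-2 cells (DMEM, 5% FBS) pretreated with 5, 10 or 20 µM for 30 min, then LPS 100 ng/ml for 24 h. Conditioned media were transferred to N2a cells (DMEM, 10% FBS) for 24 h, and N2a viability was read by MTT. Mean ± S.E.M. of three independent experiments; one-way ANOVA with Tukey post test.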

BV-2 [14] = assay: Antineuroinflammatory activity in […] cells assessed as inhibition of LPS-induced IL-1beta production treated 30 mins before LPS challenge measured after 24 hrs by ELISA; assay type: functional, cell-based; outline: as §3
[15] = test system: c-Jun N-terminal kinase, JNK (Mus musculus); assay: Inhibition of LPS-induced JNK kinase phosphorylation in mouse BV2 cells after 30 mins by Western blot analysis; conditions: BV-2
[16] = test system: MAP kinase p38 (Mus musculus); assay: Inhibition of LPS-induced p38 kinase phosphorylation in mouse BV2 cells after 30 mins by Western blot analysis; conditions: BV-2

Compound: O=c1cc(-c2ccccc2)oc2cc(O)cc(O)c12
- inhibition (BV-2 [1]): Active

Compound: CCOC(=O)C1=C(C)NC(=O)NC1c1cccc(Oc2ccccc2)c1 (stereo not drawn)
- inhibition (BV-2 [2]): Active

Compound: CCOC(=O)C1=C(C)NC(=S)NC1c1cccc(Oc2ccccc2)c1 (stereo not drawn)
- inhibition at 10 µM (BV-2 [1]; Mus musculus, BV-2, read-out: INH): 51%
- Activity (BV-2 [3]): Non-toxic
- inhibition (BV-2 [4]): Active
- inhibition (BV-2 [5]): Active
- inhibition (BV-2 [6]): Active
- inhibition (BV-2 [7]): Dose-dependent effect
- inhibition (BV-2 [8]): Dose-dependent effect
- inhibition (N2a [9]): Active
- Activity (N2a [10]): Active
- inhibition (N2a [11]): Active
- inhibition (N2a [12]): Active
- inhibition (N2a [13]): Active
- inhibition (BV-2 [14]): Dose-dependent effect
- inhibition [15]: Dose-dependent effect
- inhibition [16]: Dose-dependent effect

Compound: CCOC(=O)C1=C(C)NC(=O)NC1c1cc(Cl)ccc1O (stereo not drawn)
- inhibition (BV-2 [2]): Active
